Results taken from ChEMBL document CHEMBL1158526, “Labeled 3-aryl-4-indolylmaleimide derivatives and their potential as angiogenic PET biomarkers” (Bioorg Med Chem, 2010).

How the values were obtained:
[1] = biological target: Vascular endothelial growth factor receptor 3 (Homo sapiens, UniProt P35916); test: Inhibition of VEGFR3 after 80 mins by radiometric protein kinase assay
Outline: (§1)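 Radiometric [γ-33P]-ATP kinase assay with poly(Glu,Tyr) 4:1 substrate. Reaction run 80 min at 30 °C, stopped with 2% H3PO4 and washed with 0.9% NaCl. 33Pi incorporation counted by microplate scintillation. IC50 from 12 concentrations tested in triplicate, with Z'-factor used as plate control.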

[2] = biological target: Platelet-derived growth factor receptor alpha (Homo sapiens, UniProt P16234); test: Inhibition of PDGFRalpha after 80 mins by radiometric protein kinase assay
Chain of Platelet-derived growth factor receptor alpha (P16234 whole entry): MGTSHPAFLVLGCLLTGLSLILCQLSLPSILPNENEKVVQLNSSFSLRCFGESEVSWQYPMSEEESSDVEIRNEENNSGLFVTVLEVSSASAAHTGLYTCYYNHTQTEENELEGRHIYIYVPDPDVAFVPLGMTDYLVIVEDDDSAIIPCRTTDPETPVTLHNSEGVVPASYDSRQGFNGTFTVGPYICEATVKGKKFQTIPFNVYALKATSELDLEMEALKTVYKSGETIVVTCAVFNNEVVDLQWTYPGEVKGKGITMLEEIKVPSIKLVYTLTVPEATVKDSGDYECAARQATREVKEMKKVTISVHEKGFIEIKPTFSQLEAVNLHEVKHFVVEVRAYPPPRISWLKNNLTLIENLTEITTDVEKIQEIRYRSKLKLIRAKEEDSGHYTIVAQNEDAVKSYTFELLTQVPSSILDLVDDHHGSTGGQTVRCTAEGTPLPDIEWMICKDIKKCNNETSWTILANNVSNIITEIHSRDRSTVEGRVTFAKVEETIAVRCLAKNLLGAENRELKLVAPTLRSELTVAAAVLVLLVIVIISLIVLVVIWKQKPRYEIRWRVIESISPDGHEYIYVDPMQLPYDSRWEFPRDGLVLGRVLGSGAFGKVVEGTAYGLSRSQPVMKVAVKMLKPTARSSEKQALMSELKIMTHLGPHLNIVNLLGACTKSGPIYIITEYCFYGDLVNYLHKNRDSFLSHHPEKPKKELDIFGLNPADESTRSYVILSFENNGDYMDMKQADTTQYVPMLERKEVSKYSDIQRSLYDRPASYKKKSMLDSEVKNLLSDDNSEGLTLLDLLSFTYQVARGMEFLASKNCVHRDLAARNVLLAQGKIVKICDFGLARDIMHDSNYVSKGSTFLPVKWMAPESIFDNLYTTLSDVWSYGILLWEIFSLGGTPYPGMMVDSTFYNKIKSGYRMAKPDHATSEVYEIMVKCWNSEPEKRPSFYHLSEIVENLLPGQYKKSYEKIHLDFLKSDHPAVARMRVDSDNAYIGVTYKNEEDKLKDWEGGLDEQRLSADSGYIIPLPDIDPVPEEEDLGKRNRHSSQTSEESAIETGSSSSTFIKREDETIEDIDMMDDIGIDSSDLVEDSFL
Outline: (§2)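 Radiometric [γ-33P]-ATP kinase assay with poly(Ala,Glu,Lys,Tyr) 6:2:5:1 substrate. Incubated 30 °C for 80 min, then stopped with 2% H3PO4 and washed with 0.9% NaCl. 33Pi incorporation read by scintillation counting. IC50 from 12 concentrations in triplicate; plate quality checked by Z'-factor.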

[3] = biological target: Vascular endothelial growth factor receptor 2 (Homo sapiens, UniProt P35968); test: Inhibition of VEGFR2 after 80 mins by radiometric protein kinase assay; outline: as §1
[4] = biological target: Platelet-derived growth factor receptor beta (Homo sapiens, UniProt P09619); test: Inhibition of PDGFRbeta after 80 mins by radiometric protein kinase assay
Chain of Platelet-derived growth factor receptor beta (P09619 whole entry): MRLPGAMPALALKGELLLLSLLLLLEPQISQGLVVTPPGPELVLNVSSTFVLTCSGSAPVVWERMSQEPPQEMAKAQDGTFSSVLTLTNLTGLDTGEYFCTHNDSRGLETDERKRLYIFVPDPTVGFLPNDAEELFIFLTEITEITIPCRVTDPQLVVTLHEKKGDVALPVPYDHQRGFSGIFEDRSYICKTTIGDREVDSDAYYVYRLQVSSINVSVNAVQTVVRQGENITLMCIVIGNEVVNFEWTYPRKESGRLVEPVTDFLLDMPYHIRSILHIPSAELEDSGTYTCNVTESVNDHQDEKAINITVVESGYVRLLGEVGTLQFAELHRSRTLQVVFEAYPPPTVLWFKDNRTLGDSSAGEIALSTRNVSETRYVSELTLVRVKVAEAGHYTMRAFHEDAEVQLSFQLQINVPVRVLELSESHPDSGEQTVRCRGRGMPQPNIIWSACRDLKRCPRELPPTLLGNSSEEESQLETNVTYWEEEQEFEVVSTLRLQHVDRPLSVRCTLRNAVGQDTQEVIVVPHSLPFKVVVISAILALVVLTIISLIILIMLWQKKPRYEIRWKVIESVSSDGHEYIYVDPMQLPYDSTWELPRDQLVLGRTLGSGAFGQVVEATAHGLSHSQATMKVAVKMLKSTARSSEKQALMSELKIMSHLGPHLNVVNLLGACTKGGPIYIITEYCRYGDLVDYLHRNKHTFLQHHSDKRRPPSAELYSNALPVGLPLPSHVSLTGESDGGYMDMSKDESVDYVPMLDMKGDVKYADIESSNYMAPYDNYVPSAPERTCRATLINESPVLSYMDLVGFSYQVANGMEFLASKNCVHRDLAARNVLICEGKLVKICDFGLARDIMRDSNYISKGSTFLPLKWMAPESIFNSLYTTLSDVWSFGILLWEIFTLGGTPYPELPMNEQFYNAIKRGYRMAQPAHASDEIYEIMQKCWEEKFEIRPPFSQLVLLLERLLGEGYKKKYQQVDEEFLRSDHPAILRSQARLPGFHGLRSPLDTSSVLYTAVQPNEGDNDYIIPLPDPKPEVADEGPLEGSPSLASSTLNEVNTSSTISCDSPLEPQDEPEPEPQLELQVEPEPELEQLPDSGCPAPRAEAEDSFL

[5] = biological target: Receptor tyrosine-protein kinase erbB-2 (Homo sapiens, UniProt P04626); test: Inhibition of ERBB2 after 80 mins by radiometric protein kinase assay
Outline: (§3)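 The substrate was Poly(Glu,Tyr)4:1. 12 concentrations were run in triplicate with 1% final DMSO, at 30 °C for 80 min. Reactions were stopped with 2% H₃PO₄, washed with 0.9% NaCl, and ³³P incorporation was read by scintillation counting.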

[6] = biological target: Epidermal growth factor receptor (Homo sapiens, UniProt P00533); test: Inhibition of EGFR after 80 mins by radiometric protein kinase assay
Chain of Epidermal growth factor receptor (P00533 whole entry): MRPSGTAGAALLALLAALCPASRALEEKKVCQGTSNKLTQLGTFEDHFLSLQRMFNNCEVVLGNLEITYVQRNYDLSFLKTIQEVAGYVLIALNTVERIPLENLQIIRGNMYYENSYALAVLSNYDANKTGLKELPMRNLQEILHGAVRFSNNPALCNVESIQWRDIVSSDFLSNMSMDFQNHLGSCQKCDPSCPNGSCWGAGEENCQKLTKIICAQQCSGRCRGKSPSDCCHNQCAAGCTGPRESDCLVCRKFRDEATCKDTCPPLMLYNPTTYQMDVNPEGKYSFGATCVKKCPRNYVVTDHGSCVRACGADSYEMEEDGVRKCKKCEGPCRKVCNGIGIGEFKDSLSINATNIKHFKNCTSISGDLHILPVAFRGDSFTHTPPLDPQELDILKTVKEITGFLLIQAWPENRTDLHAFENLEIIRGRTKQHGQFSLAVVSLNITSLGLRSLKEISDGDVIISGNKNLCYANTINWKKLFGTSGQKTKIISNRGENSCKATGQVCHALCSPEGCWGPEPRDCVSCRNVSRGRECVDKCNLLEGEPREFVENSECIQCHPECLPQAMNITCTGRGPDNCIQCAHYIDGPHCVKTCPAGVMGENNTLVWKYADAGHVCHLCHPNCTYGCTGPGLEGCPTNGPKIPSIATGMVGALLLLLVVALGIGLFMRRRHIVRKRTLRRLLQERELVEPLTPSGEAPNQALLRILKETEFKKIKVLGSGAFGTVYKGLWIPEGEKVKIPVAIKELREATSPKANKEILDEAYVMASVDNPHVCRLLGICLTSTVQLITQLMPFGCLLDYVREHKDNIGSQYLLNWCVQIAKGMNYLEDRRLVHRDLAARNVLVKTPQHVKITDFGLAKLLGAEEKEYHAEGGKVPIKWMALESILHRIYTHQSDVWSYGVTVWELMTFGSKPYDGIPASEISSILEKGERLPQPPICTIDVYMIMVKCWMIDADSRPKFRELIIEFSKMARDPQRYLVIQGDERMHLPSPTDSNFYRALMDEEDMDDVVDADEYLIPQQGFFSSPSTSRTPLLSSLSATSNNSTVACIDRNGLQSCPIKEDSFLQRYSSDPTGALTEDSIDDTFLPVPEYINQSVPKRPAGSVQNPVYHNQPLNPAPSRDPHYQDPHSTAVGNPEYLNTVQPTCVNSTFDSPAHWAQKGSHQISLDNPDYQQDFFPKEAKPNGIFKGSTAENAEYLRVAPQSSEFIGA

[7] = biological target: Vascular endothelial growth factor receptor 1 (Homo sapiens, UniProt P17948); test: Inhibition of VEGFR1 after 80 mins by radiometric protein kinase assay; outline: as §1
[8] = biological target: Mast/stem cell growth factor receptor Kit (Homo sapiens, UniProt P10721); test: Inhibition of KIT after 80 mins by radiometric protein kinase assay; outline: as §3
Chain of Mast/stem cell growth factor receptor Kit (P10721 whole entry): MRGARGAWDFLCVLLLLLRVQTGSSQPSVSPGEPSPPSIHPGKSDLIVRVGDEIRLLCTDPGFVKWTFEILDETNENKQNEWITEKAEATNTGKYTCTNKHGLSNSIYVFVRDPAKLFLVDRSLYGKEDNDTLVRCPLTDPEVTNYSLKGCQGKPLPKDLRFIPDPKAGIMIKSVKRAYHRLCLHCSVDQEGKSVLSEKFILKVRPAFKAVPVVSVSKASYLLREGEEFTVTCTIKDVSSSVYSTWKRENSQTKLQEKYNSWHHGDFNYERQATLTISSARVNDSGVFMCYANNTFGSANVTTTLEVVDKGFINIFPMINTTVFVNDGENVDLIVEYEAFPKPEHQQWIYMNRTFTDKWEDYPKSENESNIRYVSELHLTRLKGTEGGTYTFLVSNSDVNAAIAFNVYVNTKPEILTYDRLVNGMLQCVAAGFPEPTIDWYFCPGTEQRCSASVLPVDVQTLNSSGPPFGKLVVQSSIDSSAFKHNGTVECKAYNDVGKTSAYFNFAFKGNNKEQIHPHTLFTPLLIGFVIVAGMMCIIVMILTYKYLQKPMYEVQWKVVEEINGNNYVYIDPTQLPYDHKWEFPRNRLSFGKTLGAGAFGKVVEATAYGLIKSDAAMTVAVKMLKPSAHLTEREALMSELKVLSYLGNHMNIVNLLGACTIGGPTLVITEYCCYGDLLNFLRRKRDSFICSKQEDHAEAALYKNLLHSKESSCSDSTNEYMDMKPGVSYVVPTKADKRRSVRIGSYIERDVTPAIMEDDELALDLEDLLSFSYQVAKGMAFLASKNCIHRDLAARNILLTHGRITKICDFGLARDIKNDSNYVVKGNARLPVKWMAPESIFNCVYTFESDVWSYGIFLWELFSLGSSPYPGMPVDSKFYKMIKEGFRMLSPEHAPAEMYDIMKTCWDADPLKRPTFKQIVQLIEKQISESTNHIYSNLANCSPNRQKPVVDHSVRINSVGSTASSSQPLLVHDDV

[9] = biological target: Insulin-like growth factor 1 receptor (Homo sapiens, UniProt P08069); test: Inhibition of IGF1R after 80 mins by radiometric protein kinase assay; outline: as §1
Angiopoietin-1 receptor = Angiopoietin-1 receptor (Homo sapiens, UniProt Q02763); test: Inhibition of TIE2 after 80 mins by radiometric protein kinase assay; outline: as §2

Row | Compound | IC50 [1] | IC50 [2] | IC50 [3] | IC50 [4] | IC50 [5] | IC50 [6] | IC50 [7] | IC50 [8] | IC50 [9] | IC50 (Angiopoietin-1 receptor)
1 | COc1cc(C2=C(c3c[nH]c4ccc(F)cc34)C(=O)NC2=O)cc(OC)c1OC | 66 nM | 1800 nM | 82 nM | 2670 nM | > 8480 nM | > 8480 nM | 150 nM | 3470 nM | 8530 nM | 1570 nM
2 | COc1cc(C2=C(c3c[nH]c4ccc(Br)cc34)C(=O)NC2=O)cc(OC)c1OC | 21 nM | 1160 nM | 22.5 nM | 900 nM | 13300 nM | 5800 nM | 72.4 nM | 3220 nM | 4240 nM | 2370 nM
